Experimental data published in ChEMBL document CHEMBL1123982, “Syntheses and adrenergic activities of ring-fluorinated epinephrines” (J Med Chem, 1988).

Key:
[1] = target: T1, Adrenergic receptor alpha-2 (Homo sapiens, UniProt P08913+P18825+P18089); test: Binding affinity against alpha 2-Adrenergic receptor in guinea pig cerebral cortical membranes by displacement of [3H]clonidine; parameters: species or system Cavia porcellus; conditions: target entry is the homologue from another species
T1 sequence (P08913 whole entry): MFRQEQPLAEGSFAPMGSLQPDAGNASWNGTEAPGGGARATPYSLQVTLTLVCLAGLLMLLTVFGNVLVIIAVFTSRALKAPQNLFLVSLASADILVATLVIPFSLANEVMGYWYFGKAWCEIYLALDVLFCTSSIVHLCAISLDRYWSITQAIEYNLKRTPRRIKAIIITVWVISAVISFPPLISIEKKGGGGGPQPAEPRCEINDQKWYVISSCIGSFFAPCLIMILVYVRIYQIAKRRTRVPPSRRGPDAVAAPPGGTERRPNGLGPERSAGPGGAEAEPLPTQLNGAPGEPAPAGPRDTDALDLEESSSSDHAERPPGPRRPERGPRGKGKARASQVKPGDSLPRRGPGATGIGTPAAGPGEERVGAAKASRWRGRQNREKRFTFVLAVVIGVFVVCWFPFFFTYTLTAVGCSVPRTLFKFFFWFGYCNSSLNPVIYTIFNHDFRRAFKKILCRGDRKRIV
T1 sequence (P18825 whole entry): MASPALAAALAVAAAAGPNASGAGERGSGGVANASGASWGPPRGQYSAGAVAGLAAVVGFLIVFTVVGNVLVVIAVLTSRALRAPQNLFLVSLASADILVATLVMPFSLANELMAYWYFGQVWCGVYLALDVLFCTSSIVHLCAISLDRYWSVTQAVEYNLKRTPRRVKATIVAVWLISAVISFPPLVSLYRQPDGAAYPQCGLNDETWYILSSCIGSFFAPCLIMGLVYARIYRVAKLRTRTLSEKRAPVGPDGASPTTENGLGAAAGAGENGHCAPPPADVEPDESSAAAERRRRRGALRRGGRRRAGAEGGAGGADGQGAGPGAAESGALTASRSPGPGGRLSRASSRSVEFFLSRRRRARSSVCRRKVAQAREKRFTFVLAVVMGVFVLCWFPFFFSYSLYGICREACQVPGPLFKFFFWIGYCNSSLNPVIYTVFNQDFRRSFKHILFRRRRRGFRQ
T1 sequence (P18089 whole entry): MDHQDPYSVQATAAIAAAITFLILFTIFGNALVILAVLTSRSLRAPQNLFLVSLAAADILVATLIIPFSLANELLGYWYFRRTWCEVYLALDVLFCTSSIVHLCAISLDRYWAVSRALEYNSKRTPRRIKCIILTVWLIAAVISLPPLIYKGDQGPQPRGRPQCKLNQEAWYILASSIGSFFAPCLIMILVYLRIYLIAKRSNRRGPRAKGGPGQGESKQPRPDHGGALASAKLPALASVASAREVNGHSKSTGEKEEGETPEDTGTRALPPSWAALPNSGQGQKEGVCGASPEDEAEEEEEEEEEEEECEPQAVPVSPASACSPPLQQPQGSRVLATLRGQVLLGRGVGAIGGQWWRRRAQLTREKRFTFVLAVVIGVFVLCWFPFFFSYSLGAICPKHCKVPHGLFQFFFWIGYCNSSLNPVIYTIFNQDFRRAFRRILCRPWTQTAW
Outline: (§1)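 Nonspecific binding defined with 10 μM clonidine. Points in triplicate, reported as percent of control; experiment repeated three times.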

Adrenergic receptor beta = Adrenergic receptor beta (Rattus norvegicus, UniProt P18090+P10608+P26255); test: Agonistic potency at beta adrenergic receptor for the stimulation of accumulation of cyclic AMP in cultured C6 glioma cells; type: functional, cell-based
Outline: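 C6 glioma cells subcultured the day before and washed in HEPES-buffered saline (pH 7.4). Preincubated 10 min with 30 μM rolipram, then agonist for 10 min. Stopped with 0.1 M HCl. cAMP measured by commercial kit. Adjusted EC50 is taken from dose-response curves.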

[2] = target: Beta-1 adrenergic receptor (Cavia porcellus, UniProt B0FL73); test: Agonistic potency at beta-1 adrenergic receptor for the percent maximal increase in contraction rate of isolated guinea pig atria; type: functional
Sequence of Beta-1 adrenergic receptor (B0FL73 whole entry): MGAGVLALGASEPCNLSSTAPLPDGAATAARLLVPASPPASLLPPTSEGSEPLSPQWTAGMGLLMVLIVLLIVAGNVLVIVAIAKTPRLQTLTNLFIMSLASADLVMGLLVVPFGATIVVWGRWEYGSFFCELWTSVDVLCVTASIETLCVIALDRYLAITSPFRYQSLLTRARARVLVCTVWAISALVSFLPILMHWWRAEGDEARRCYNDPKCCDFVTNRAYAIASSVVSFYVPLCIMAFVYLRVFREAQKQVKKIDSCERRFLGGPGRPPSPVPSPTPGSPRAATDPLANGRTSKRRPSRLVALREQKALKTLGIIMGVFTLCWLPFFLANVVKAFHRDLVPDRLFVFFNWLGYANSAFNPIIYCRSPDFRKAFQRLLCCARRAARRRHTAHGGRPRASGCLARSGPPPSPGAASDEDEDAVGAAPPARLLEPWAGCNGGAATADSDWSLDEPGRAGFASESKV
Outline: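 Isolated guinea pig atria, giving percent of maximal rate increase for four individual preparations.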

[3] = target: T1, Adrenergic receptor alpha-2; test: Agonistic potency at alpha 2-Adrenergic receptor for inhibition of 10 uM forskolin-elicited stimulation of adenylate cyclase in human platelet membranes; type: functional, cell membranes
Outline: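 Human platelet membranes (10–15 μg protein/tube) added to medium preincubated 5 min at 37 °C: 0.1 mM [α-32P]ATP, 0.1 mM cAMP, adenosine deaminase, 0.1 mM rolipram, 0.2 mM EGTA, creatine phosphate/kinase, BSA, 1 μM GTP, 10 μM forskolin, 1 mM MgCl2, 50 mM Tris-HCl pH 7.4. Stopped with zinc acetate/Na2CO3. Product is cAMP (pmol/min/mg), triplicate points. Adjusted EC50 is taken from dose-response curves.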

[4] = target: Beta-1 adrenergic receptor (Rattus norvegicus) (UniProt P18090); test: Binding affinity against beta-1 adrenergic receptor in rat cerebral cortical membranes by displacement of Dihydro-[3H]-alprenolol
Sequence of Beta-1 adrenergic receptor (Rattus norvegicus) (P18090 whole entry, looked up): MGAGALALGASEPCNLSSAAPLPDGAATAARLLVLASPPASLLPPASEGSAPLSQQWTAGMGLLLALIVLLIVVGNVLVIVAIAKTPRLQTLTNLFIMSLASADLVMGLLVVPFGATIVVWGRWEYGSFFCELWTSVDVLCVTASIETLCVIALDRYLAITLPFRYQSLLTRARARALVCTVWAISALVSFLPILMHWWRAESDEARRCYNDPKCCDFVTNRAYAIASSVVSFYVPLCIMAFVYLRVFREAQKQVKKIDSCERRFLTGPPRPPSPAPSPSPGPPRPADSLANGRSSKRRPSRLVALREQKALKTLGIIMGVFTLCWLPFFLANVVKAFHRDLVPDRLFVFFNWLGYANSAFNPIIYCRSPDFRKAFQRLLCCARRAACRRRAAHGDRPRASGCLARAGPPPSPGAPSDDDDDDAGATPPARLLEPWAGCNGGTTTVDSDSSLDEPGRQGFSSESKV

[5] = target: T1, Adrenergic receptor alpha-2; test: Binding affinity against alpha-2 adrenergic receptor in guinea pig cerebral cortical membranes by displacement of [3H]clonidine; parameters: species or system Cavia porcellus; conditions: target entry is the homologue from another species; outline: as §1

NCC(O)c1ccc(O)c(O)c1F (stereo not given)
Ki [1]: 700 nM

CNCC(O)c1cc(O)c(O)cc1F (stereo not given)
Ki [1]: 9 nM
EC50 (Adrenergic receptor beta): > 1500 nM
EC50 [2]: > 1500 nM
EC50 [3]: 100 nM
Ki [4]: 63000 nM

CNCC(O)c1ccc(O)c(O)c1F (stereo not given)
Ki [5]: 66 nM
EC50 [3]: > 5000 nM

CNC[C@H](O)c1ccc(O)c(O)c1 [EPINEPHRINE]
EC50 [2]: 260 nM
Ki [4]: 3000 nM
